Data set [1] deals with D(1A) dopamine receptor (Homo sapiens) (UniProt P21728). Briefly: Agonist activity at D1 receptor (unknown origin) stably expressed in CHOK1 cells assessed as induction of beta-arrestin recruitment measured after 90 mins by luminescence assay. Type of data set: cell-based. A general note: Recruitment of arrestin is a read-out of receptor activation apart from second messengers.

The target in data set [2] is D(1B) dopamine receptor (Homo sapiens) (UniProt P21918). Briefly: Agonist activity at D5 receptor (unknown origin) stably expressed in CHOK1 cells assessed as induction of beta-arrestin recruitment measured after 90 mins by luminescence assay. Format: cell-based.
Data set [3] has the same target. Briefly: Antagonist activity at D5 receptor (unknown origin) stably expressed in CHOK1 cells assessed as inhibition of dopamine-induced beta-arrestin recruitment measured after 90 mins by luminescence assay. Type of data set: cell-based.
Data set [4] concerns the target T1, D(4) dopamine receptor (Homo sapiens, UniProt P21917).
T1 sequence (P21917 whole entry): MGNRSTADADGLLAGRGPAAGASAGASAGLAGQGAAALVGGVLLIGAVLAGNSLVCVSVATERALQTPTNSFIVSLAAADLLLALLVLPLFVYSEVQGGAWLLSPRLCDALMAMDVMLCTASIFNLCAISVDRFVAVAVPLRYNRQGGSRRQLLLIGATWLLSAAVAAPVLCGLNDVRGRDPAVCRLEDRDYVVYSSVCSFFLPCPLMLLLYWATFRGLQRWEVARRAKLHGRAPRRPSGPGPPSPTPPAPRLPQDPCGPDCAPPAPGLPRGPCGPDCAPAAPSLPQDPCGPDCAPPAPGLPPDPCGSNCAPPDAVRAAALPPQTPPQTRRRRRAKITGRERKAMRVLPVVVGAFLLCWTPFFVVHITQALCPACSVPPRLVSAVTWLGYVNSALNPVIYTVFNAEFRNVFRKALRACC
The data set can be described thus: Antagonist activity at human D4 receptor expressed in CHOK1 cells assessed as suppression of dopamine-induced inhibition of forskolin-stimulated cAMP accumulation measured after 30 mins by Eu-cAMP tracer based TR-FRET assay. Format: functional, cell-based. (In general: cAMP levels reflect the balance of adenylyl cyclase and phosphodiesterase activity.)

Data set [5] addresses T1, D(4) dopamine receptor. Briefly: Agonist activity at human D4 receptor expressed in CHOK1 cells assessed as inhibition of forskolin-induced cAMP accumulation measured after 30 mins by Eu-cAMP tracer based TR-FRET assay. Format: functional, cell-based. Conditions: read-out: EC50. The gist of the method:
(§1)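 LANCE Ultra TR-FRET cAMP assay in CHO-K1 cells stably expressing human D2R long isoform or D4R. Cells were plated in HBSS/5 mM HEPES/0.2 μM metabisulfite, then immediately given compound plus forskolin (10 μM final) for 30 min at room temperature. Eu-cAMP tracer and ULight-anti-cAMP were added for 2 h in the dark. Values are % of maximal dopamine signal, nonlinear regression of triplicate runs, n = 3–4.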

In data set [6] the target is T1, D(4) dopamine receptor. Briefly: Displacement of [3H]N-methylspiperone from human D4.4 receptor expressed in HEK293 cell membranes measured after 60 mins by scintillation counting method. A digest of the protocol:
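Frozen HEK293 membranes stably expressing human D4.4R (30 μg/well) in EBSS-bicarbonate buffer, pH 7.4, were incubated with 0.4 nM [3H]N-methylspiperone and half-log compound dilutions (30% DMSO vehicle) for 60 min at room temperature. Nonspecific binding was defined by 10 μM (+)-butaclamol. Samples were filtered on GF/B filters and counted by scintillation.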

Data set [7] deals with T1, D(4) dopamine receptor. The data set can be described thus: Agonist activity at human D4 receptor expressed in CHOK1 cells assessed as induction of beta-arrestin recruitment measured after 90 mins by luminescence assay. Type of data set: cell-based. The gist of the method: (§2)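 PathHunter enzyme-complementation assay in CHO-K1 cells stably expressing human D2R long isoform, D3R or D4R, seeded overnight in Ham's F12/10% FBS. Compounds were diluted in PBS with 0.2 μM sodium metabisulfite and applied at multiple concentrations for 90 min at 37 °C. Detection reagent was added for 45–60 min at room temperature, then luminescence was read. Values are % of maximal dopamine response, from nonlinear regression of triplicate runs, mean ± SEM, n = 3–4.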

The target in data set [8] is T1, D(4) dopamine receptor. The data set can be described thus: Displacement of [3H](R)-(+)-7-OH-DPAT from human D4.4 receptor expressed in HEK293 cell membranes measured after 90 mins by scintillation counting method. The gist of the method:
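HEK293 cells stably expressing human D4.4R; membranes used fresh in 50 mM Tris, 10 mM MgCl2, 1 mM EDTA, pH 7.4. 60 μg protein/well with 3 nM [3H]-(R)-(+)-7-OH-DPAT (final), half-log dilutions in 30% DMSO, in triplicate. 90 min at room temperature, then GF/B filtration. Nonspecific binding with 10 μM (+)-butaclamol.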
On the technique in general: In a radioligand displacement assay an active substance lowers the binding of a labelled ligand.

For data set [9], the target named is D(1A) dopamine receptor (Homo sapiens) (UniProt P21728). The data set can be described thus: Antagonist activity at D1 receptor (unknown origin) stably expressed in CHOK1 cells assessed as inhibition of dopamine-induced beta-arrestin recruitment measured after 90 mins by luminescence assay. Format: cell-based.
The target in data set [10] is T2, D(2) dopamine receptor (Homo sapiens, UniProt P14416). Briefly: Agonist activity at human D2L receptor expressed in CHOK1 cells assessed as inhibition of forskolin-induced cAMP accumulation measured after 30 mins by Eu-cAMP tracer based TR-FRET assay. Format: cell-based. The gist of the method:
as §1

For data set [11], the target named is T2, D(2) dopamine receptor. Briefly: Antagonist activity at human D2L receptor expressed in CHOK1 cells assessed as inhibition of dopamine-induced beta-arrestin recruitment measured after 90 mins by luminescence assay relative to control. Type of data set: cell-based. The gist of the method:
(§3)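 Antagonist-mode PathHunter β-arrestin assay in CHO-K1 cells stably expressing human D2R long isoform or D3R, seeded overnight. Compound dilutions in PBS with 0.2 μM metabisulfite were co-incubated with an EC80 dopamine concentration for 90 min at 37 °C. Detection reagent was added for 45–60 min at room temperature, then luminescence was read. Values are % of dopamine EC80 response, from nonlinear regression of triplicate runs, n = 3–4.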

For data set [12], the target named is T3, D(3) dopamine receptor (Homo sapiens, UniProt P35462). The data set can be described thus: Displacement of [3H]N-methylspiperone from human D3 receptor expressed in HEK293 cell membranes measured after 60 mins by scintillation counting method. The gist of the method:
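HEK293 cells stably expressing human D3R; membranes in EBSS buffer pH 7.4, stored at −80 °C. 20 μg protein/well with 0.4 nM [3H]N-methylspiperone (final), half-log dilutions in 30% DMSO, in triplicate. 60 min at room temperature, then GF/B filtration. Nonspecific binding with 10 μM (+)-butaclamol.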

The target of data set [13] is T2, D(2) dopamine receptor. The data set can be described thus: Agonist activity at human D2L receptor expressed in CHOK1 cells assessed as induction of beta-arrestin recruitment measured after 90 mins by luminescence assay. Format: cell-based. A digest of the protocol:
as §2

For data set [14], the target named is T4, D(4) dopamine receptor (Homo sapiens) (UniProt P21917).
T4 sequence (whole entry): T1 sequence (P21917 whole entry)
The data set can be described thus: Antagonist activity at human D4 receptor expressed in CHOK1 cells assessed as suppression of dopamine-induced inhibition of forskolin-stimulated cAMP accumulation measured after 30 mins by Eu-cAMP tracer based TR-FRET assay relative to dopamine. Format: functional, cell-based. Details: concentration or dose not given beside the values.

Data set [15] deals with T3, D(3) dopamine receptor. Briefly: Displacement of [3H](R)-(+)-7-OH-DPAT from human D3 receptor expressed in HEK293 cell membranes measured after 90 mins by scintillation counting method. A digest of the protocol: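 Fresh HEK293 hD3R membranes (40 μg/well) in 50 mM Tris, 10 mM MgCl2, 1 mM EDTA, pH 7.4 were incubated with 0.5 nM [3H]-(R)-(+)-7-OH-DPAT and half-log compound dilutions in 30% DMSO for 90 min at room temperature. Nonspecific binding was defined with 10 μM (+)-butaclamol. Samples were filtered on PEI-soaked GF/B filters and counted by scintillation.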

In data set [16] the target is T3, D(3) dopamine receptor. The data set can be described thus: Antagonist activity at human D3 receptor expressed in CHOK1 cells assessed as inhibition of dopamine-induced beta-arrestin recruitment measured after 90 mins by luminescence assay. Conditions: read-out: IC50. Type of data set: cell-based. A digest of the protocol: as §3
For data set [17], the target named is T4, D(4) dopamine receptor (Homo sapiens). Briefly: Agonist activity at human D4 receptor expressed in CHOK1 cells assessed as inhibition of forskolin-induced cAMP accumulation measured after 30 mins by Eu-cAMP tracer based TR-FRET assay relative to dopamine. Type of data set: functional, cell-based. A digest of the protocol: as §1
For data set [18], the target named is T3, D(3) dopamine receptor. Briefly: Agonist activity at human D3 receptor expressed in CHOK1 cells assessed as induction of beta-arrestin recruitment measured after 90 mins by luminescence assay. Type of data set: cell-based. Particulars: read-out: EC50. A digest of the protocol:
as §2

The target of data set [19] is T1, D(4) dopamine receptor. Briefly: Antagonist activity at human D4 receptor expressed in CHOK1 cells assessed as inhibition of dopamine-induced beta-arrestin recruitment measured after 90 mins by luminescence assay. Type of data set: cell-based. Conditions: read-out: IC50.
Data set [20] has as its target T4, D(4) dopamine receptor (Homo sapiens). Briefly: Agonist activity at human D4 receptor expressed in CHOK1 cells assessed as induction of beta-arrestin recruitment measured after 90 mins by luminescence assay relative to control. Format: cell-based. A digest of the protocol: as §2
Data set [21] has the same target. The data set can be described thus: Antagonist activity at human D4 receptor expressed in CHOK1 cells assessed as inhibition of dopamine-induced beta-arrestin recruitment measured after 90 mins by luminescence assay relative to control. Format: cell-based. Details: concentration or dose not given beside the values.
The target of data set [22] is T2, D(2) dopamine receptor. Briefly: Agonist activity at human D2L receptor expressed in CHOK1 cells assessed as inhibition of forskolin-induced cAMP accumulation measured after 30 mins by Eu-cAMP tracer based TR-FRET assay relative to dopamine. Particulars: 0.5 h. Format: cell-based.
For data set [23], the target named is T2, D(2) dopamine receptor. The data set can be described thus: Agonist activity at human D2L receptor expressed in CHOK1 cells assessed as induction of beta-arrestin recruitment measured after 90 mins by luminescence assay relative to control. Format: cell-based. The gist of the method: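 PathHunter enzyme-complementation assay in CHO-K1 cells stably expressing human D2R long isoform, seeded 2625 cells/well and incubated overnight. Compounds diluted in PBS with 0.2 μM sodium metabisulfite, tested at multiple concentrations, 90 min at 37 °C. Detection reagent then 45–60 min at room temperature, luminescence read. Normalized to maximal dopamine response. Nonlinear regression of triplicate runs, n = 3–4.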

In data set [24] the target is T3, D(3) dopamine receptor. Briefly: Agonist activity at human D3 receptor expressed in CHOK1 cells assessed as induction of beta-arrestin recruitment measured after 90 mins by luminescence assay relative to control. Type of data set: cell-based. A digest of the protocol: as §2

The source made the active and inactive calls. The rule behind the calls is not given here. Bounds are passed on as bounds.

T3 sequence (P35462 whole entry): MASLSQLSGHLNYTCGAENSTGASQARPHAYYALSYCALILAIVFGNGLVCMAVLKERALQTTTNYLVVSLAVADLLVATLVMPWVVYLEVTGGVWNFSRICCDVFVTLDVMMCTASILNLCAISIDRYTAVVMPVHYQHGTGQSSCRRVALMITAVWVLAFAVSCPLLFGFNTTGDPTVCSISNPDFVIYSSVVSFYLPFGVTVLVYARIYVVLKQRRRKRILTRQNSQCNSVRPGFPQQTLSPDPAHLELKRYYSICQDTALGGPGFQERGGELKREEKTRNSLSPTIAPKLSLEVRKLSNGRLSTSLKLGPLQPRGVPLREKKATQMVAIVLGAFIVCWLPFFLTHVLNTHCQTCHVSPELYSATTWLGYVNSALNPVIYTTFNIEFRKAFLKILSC
Sequence of D(1A) dopamine receptor (Homo sapiens) (P21728 whole entry): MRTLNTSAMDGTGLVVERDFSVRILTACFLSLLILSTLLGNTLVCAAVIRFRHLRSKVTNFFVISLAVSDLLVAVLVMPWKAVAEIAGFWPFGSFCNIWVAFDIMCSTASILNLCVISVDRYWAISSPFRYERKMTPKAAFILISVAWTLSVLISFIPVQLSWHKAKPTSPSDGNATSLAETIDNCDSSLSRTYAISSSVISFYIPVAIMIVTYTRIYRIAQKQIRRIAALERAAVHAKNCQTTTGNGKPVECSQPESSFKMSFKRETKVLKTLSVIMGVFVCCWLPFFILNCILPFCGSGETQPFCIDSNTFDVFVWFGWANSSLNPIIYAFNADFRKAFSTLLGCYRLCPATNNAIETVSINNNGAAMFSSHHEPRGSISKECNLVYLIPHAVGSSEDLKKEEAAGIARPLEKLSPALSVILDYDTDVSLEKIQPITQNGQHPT
Sequence of D(1B) dopamine receptor (Homo sapiens) (P21918 whole entry): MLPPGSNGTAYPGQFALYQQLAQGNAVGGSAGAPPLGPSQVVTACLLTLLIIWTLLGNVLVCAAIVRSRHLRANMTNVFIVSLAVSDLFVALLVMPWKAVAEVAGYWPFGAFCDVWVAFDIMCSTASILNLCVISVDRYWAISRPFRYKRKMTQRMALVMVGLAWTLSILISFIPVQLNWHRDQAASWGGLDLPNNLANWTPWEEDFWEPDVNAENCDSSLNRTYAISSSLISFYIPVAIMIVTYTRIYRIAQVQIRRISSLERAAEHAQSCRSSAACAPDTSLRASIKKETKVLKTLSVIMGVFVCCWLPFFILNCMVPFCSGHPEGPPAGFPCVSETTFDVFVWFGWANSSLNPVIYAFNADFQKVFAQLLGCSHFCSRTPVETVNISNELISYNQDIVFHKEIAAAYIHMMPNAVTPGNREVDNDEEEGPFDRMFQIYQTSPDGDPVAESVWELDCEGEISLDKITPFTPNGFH
T2 sequence (P14416 whole entry): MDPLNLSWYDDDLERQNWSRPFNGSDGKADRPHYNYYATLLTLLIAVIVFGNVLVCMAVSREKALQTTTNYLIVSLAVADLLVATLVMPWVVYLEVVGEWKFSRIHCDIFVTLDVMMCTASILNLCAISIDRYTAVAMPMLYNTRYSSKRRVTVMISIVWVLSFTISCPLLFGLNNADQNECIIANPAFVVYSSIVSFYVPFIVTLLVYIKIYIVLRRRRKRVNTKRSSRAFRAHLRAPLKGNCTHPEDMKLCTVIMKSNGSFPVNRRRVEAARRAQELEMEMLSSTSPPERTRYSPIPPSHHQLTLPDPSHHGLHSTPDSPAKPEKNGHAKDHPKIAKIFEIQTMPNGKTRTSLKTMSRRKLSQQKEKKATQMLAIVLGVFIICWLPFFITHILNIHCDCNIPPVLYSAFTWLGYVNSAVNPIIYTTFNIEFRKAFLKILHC

`Cc1cccc(NC(=O)CN2CCC(c3ccccn3)CC2)c1`: the result in data set [1] and in [2] was inactive. Besides, the inhibition entry in [3] and in data set [9] was “inactive” each time. The values for the concentration for half-maximal inhibition (IC50) at D(4) dopamine receptor [4], on D(3) dopamine receptor [16] and on D(4) dopamine receptor [19] were 68.4 nM, more than 100000 nM and 191 nM, respectively. Moreover, the concentration giving a half-maximal response (EC50) at D(4) dopamine receptor [5] is 2.7 nM; on D(4) dopamine receptor [7] (read-out: EC50) it was 473 nM; on D(2) dopamine receptor [10] it was “Not Active”; on D(2) dopamine receptor [13], “Not Active”; at D(3) dopamine receptor [18], more than 100000 nM. The Ki on D(4) dopamine receptor [6] came out at 54.2 nM; at D(4) dopamine receptor [8], 3.95 nM; at D(3) dopamine receptor [12], 1680 nM; on D(3) dopamine receptor [15], 167 nM. Besides, on D(2) dopamine receptor [11], the INH was found to be 94.8%. The inhibition in data set [14] came out at 53.8%; in [21] it was 81.7%. The values for the maximal response (Emax) in data set [17] and in data set [20] were 61.9% and 22.5%, respectively.
With `Cc1cccc(NC(=O)CCN2CCC(c3ccccn3)CC2)c1`, the result in data set [1] and in data set [2] was inactive. Moreover, the Emax was 83.1% at D(2) dopamine receptor [22], 48.9% at D(2) dopamine receptor [23] and 55.4% on D(3) dopamine receptor [24]. Also, the inhibition entry in [3] and in data set [9] was “inactive” in each case. Moreover, the half-maximal inhibitory concentration (IC50) is 6340 nM at D(4) dopamine receptor [4], more than 50000 nM at D(3) dopamine receptor [16] and 3800 nM at D(4) dopamine receptor [19]. Moreover, the EC50 is 349 nM on D(4) dopamine receptor [5], “Not Active” at D(4) dopamine receptor [7] and 970 nM at D(3) dopamine receptor [18]. Also, the inhibitory constant (Ki) on D(4) dopamine receptor [6] is more than 10000 nM; at D(3) dopamine receptor [12], 3040 nM; at D(3) dopamine receptor [15], 510 nM. Besides, on D(2) dopamine receptor [11], the INH is given as 72.1%.

In general, inhibition refers to the drop in the measured response relative to a control, in per cent. One may read the IC50 as the concentration needed to halve the response being measured. The term EC50 denotes the concentration that produces a half-maximal response. A word on the Ki: it is a measure of affinity in units of concentration, obtained from inhibition or displacement. The Emax is the size of the effect at its maximum, as opposed to the concentration needed.

The values above are taken from ChEMBL document CHEMBL4390675, “Dopamine D4 Receptor-Selective Compounds Reveal Structure-Activity Relationships that Engender Agonist Efficacy” (J Med Chem, 2019).
